In paper PMC6448596 (Cell reports, 2019):

Columns and labels:
WDR5 [1] = test: Surface plasmon resonance direct affinity measurement; format: binding, Human
In short: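 Enhanced SPR (eSPR) was run externally using purified WDR5 supplied by the authors. Test compounds were prepared as 30 mM DMSO stock solutions.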

MLL1 complex = MLL1 complex (Homo sapiens, UniProt P61964); test: MLL1 HMT assay; format: biochemical
Molm13 cells = test: Proliferation assay; format: cell-based; conditions: Homo sapiens, MOLM-13, 72 h
In short: (§1)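 CellTiter-Glo, 5,000 cells/well. Cells received 0.1% DMSO or at least five two-fold dilutions of test compound (top 50 μM, final DMSO 0.1%), in triplicate wells and ≥2 biological replicates, for 72 h at 37°C. Reagent was added after equilibration to RT, with 30 min dark incubation before luminescence. Signals were normalized to DMSO wells and GI50 obtained by curve fitting. Curve error bars are SEM.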

THP-1 cells = test: Proliferation assay; format: cell-based; conditions: Homo sapiens, THP-1, 72 h
In short: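 THP-1 cells were grown in RPMI-1640 with 0.05 mM 2-mercaptoethanol and 10% FBS. Cells were plated 5,000/well with ≥5 two-fold dilutions of test compound (top 50 μM, 0.1% DMSO final), in triplicate wells with ≥2 biological replicates.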

HEL cells = test: Proliferation assay; format: cell-based; conditions: Homo sapiens, 72 h
In short: as §1

SET-2 cells = test: Proliferation assay; format: cell-based; conditions: Homo sapiens, SET-2, 72 h
In short: as §1

MONO-Mac-6 cells = test: Proliferation assay; format: cell-based; conditions: Homo sapiens, MONO-MAC-6, 72 h
In short: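 MONO-MAC-6 cells were maintained in RPMI with 10% FBS, non-essential amino acids and OPI supplement. CellTiter-Glo used 5,000 cells/well and ≥5 two-fold dilutions from 50 μM (0.1% DMSO final), in triplicate wells with ≥2 biological replicates, over 72 h at 37°C.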

MV4:11 cells = test: Induction of apoptosis; format: cell-based, human; conditions: 2 μM, up to 6 days
In short: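 MV4:11 cells were exposed 0–6 days to 2 μM test compound, negative control or 0.1% DMSO, with medium and compound refreshed on day 3. Camptothecin (2 μM, 4 h) served as positive control. 5 × 10^5 cells were stained with Alexa Fluor488–annexin V for 15 min, then propidium iodide for 10 min. Flow cytometry recorded ≥10,000 events, with doublet exclusion and quadrants set on unstained cells. Annexin V+/PI− % is from three biological replicates, SEM.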

[2] = system: PARP-1 cleavage in MV4:11 cells; test: Induction of PARP1 cleavage; format: cell-based, human; conditions: 2 μM
In short: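 MV4:11 cells were treated 1, 2, 3 or 6 days with 2 μM test compound, its negative control or 0.1% DMSO. Cleaved PARP-1 was detected by western blot, with histone H3 as loading reference.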

[3] = system: p53 and p21 protein levels in Molm13 cells; test: p53/p21 induction western blot; format: cell-based, human; conditions: Molm13, 3 μM, 24 h
In short: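 Treatment lasted 24 h with test compound or its negative control, at 2 μM in MV4:11 and 3 μM in Molm13. Comparators were 2 μM Nutlin-3 or 0.1% DMSO. Four million cells were PBS-washed and lysed 10 min on ice in Kischkel buffer. p53 and p21 were detected by western blot, with histone H3 as loading control.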

[4] = system: gene expression in MV4:11 cells; test: RNA-Seq; format: cell-based, human; conditions: overlap of RNA-seq and WDR5 ChIP-seq, MV4:11
[5] = system: protein synthesis in MV4:11 cells; test: Relative protein synthesis rates; format: cell-based, human; conditions: MV4:11, 2 μM
In short: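 Cycloheximide 30 min before OPP served as positive control; an OPP-free sample set background. Alexa647 signal was read by flow (≥10,000 events, doublets excluded). Biological triplicate, SEM.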

WDR5 [6] = target: WDR5 (Homo sapiens, UniProt P61964); test: ChIP-Seq of WDR5; format: cell-based; conditions: MV4:11, 2 μM, 4 h
In short: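 MV4:11 cells at 10^6/ml were treated 4 h with 2 μM test compound, negative control or 0.1% DMSO. Cells were concentrated to 4 × 10^6/ml in PBS, fixed in 1% formaldehyde for 10 min at RT and quenched with 125 mM glycine. They were lysed in 1% SDS FA buffer. Sheared chromatin was diluted to 0.1% SDS and immunoprecipitated overnight at 4°C with anti-WDR5 (D9E1I or 429A) or IgG on BSA-blocked protein-A agarose. Peaks were compared by normalized average read counts.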

window of selectivity for MLL1 over other MLL/SET complexes (MLL1 complex): ≥ 250 fold
IC50 (MLL1 complex; MLL1 HMT IC50, H3 peptide as substrate): ~0.02 µM
GI50 (Molm13 cells): 6.43 ± 0.683 µM
GI50 (THP-1 cells): > 50 µM
Structure (SMILES): Cc1nc(F)ccc1-c1cc(Cn2ccn(C)c2=N)cc(C(=O)NCc2ccc(Cl)c(Cl)c2)c1 [Compound C6, N-(3,4-Dichlorobenzyl)-3-(6-fluoro-2-methylpyridin-3-yl)-5-((2-imino-3-methyl-2,3-dihydro-1H-imidazol-1-yl)methyl)benzamide]
SPR affinity for WDR5 relative to values calculated by TR-FRET (WDR5 [1]): ≤ 2 fold
specificity of HMT inhibition among all MLL/SET complexes (MLL1 complex): specific for MLL1, with little activity against other MLL/SET family members
GI50 (HEL cells): > 50 µM
GI50 (SET-2 cells): > 50 µM
GI50 (MONO-Mac-6 cells): 31.7 ± 2.32 µM
annexin V staining, apoptotic cells (MV4:11 cells): appearance of apoptotic cells
time to detection of cleaved PARP-1 [2]: ≤ 24 h
p53 and p21 protein induction [3]: p53 and p21 are also induced
number of WDR5-bound genes induced [4]: 1
number of WDR5-bound genes repressed [4]: 59
OPP incorporation ([5]; 1 day): measurable reduction in OPP incorporation
OPP incorporation ([5]; 6 days): roughly half of the cells in the C6-treated population incorporated OPP at levels similar to those of cells treated with CHX
WDR5 binding events on chromatin (WDR5 [6]): robust decrease in all detectable WDR5 binding events
